The series relates to MS2 coat protein. Put plainly: apparent Kd, MS2 coat protein; higher = weaker binding; RNA-MaP array. An outline of the steps:
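In Tris-HCl pH 7.5 buffer with KCl, MgCl2, BSA, DTT, tRNA and Tween20, with or without input ligand, fluorescently labeled MS2 coat protein at 1.5 nM to 3 μM was incubated at room temperature with designed RNAs. The RNAs had been transcribed on an Illumina sequencing chip from sequenced DNA templates, and incubation ran 0.8–1.5 h at the lowest to 10–20 min at the highest concentrations. Apparent Kd is the median of binding-curve fits for individual clusters. Designs measured on fewer than 10 clusters were excluded.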

[1] abbreviates: designed as: ON switch for flavin mononucleotide, no ligand.
The mark [2] stands for this setting: ligand present: flavin mononucleotide, designed as: ON switch for flavin mononucleotide.
[3] abbreviates: designed as: OFF switch for flavin mononucleotide, no ligand.
The mark [4] stands for this setting: ligand present: flavin mononucleotide, designed as: OFF switch for flavin mononucleotide.

Take “AAAACUUAUCAGAAGGAACGCACUCAACCGUUGUUAGGAUAUGAUCACCUAACAUGAGGAUCACCCAUGUUCACAGUAGGAGAC”: the “apparent Kd” value reads like this: under setting [1], 0.13 µM; under setting [2], 0.0896 µM.
For the sequence “ACAUGAGGAUCACCCAUGUUAAAAGAAGAUAGCAUAUUGGGUAGAAGGUCACAUUUCCAUUAAGUGAAGGAUAUACCAUGAUUC”, the “apparent Kd” value runs as follows: under setting [1], 0.0126 µM; under setting [2], 0.00704 µM.
The corresponding values for “CAAUAACAGAAAGGAUAUGGGCUCGAUACAUGAGGAUCACCCAUGUCUCCGUCAACGCUCAGUGCCCAGAAGGUUCCGCAGAAU” are 0.034 µM and 0.0202 µM.
The corresponding values for “AUGUAGUCGGUAGGAUAUACGAGUCUGAUAACAGUAGAAGGACCGAGUACGGCUCCGCAGUACAUGAGGAUCACCCAUGUGAUC” are 0.533 µM and 0.286 µM.
The corresponding values for “CACCCAACUAUACAUGAGGAUCACCCAUGUUGAAAGUGCAACAGAAGGCCCUACUAAUAUAGGAGGGAGGAUAUGUGAACCGAA” are 0.0625 µM and 0.0115 µM.
Turning to “ACCUAAUAAGGAUAUACGAAAGAGCCACCUGUAAACAACCGACAUGAGGAUCACCCAUGUAGAAGGUAUUAGGU”, the “apparent Kd” value was determined as 0.00432 µM under setting [3] and 0.00947 µM under setting [4].
As to “CUGUUACAUGAGGAUCACCCAUGUUUUUGGUUAAGAGGAUAUGGCACAUGGUUAAACGUUCCAGAAGGCUUUGCAC”, the “apparent Kd” value under setting [1] came out at 0.0118 µM and the “apparent Kd” value under setting [2] was determined as 0.00894 µM.
Consider “GUCAUGUCAGGAUAUCGUUCGGAGUGCGAUUCCCUCUGCCGCGAGAAGGGACAUGAGGAUCACCCAUGUUCGAA”, for which the “apparent Kd” value was found to be 0.0168 µM under setting [3] and 0.0437 µM under setting [4].
For “UACCGCUACAUAGGAUAUGGAGGAUGUAUGAAACACAUGAGGAUCACCCAUGUCAUCUGCACACGCCAGAAGGAUGGAAGAAAA”, the “apparent Kd” value reads like this: under setting [1], 0.0134 µM; under setting [2], 0.00713 µM.
For “AACCGGCAAGGAUAUACAUGAGGAUCACCCAUGUACGACGCGCUGGCUACGUUUUUAUGUAGAAGGUGCCGACC”, the “apparent Kd” value under setting [3] came out at 0.00619 µM and the “apparent Kd” value under setting [4] was 0.00626 µM.
Regarding “GUGUCGCGUACAGGAUAUGCUUAGGCGCUGCCCUCACAUGAGGAUCACCCAUGUAGUUUCCGCAGGCAGAAGGGUACUGACGUC”, the “apparent Kd” value came to 0.00967 µM under setting [3] and 0.0162 µM under setting [4].
As for “GCAGGACAUGAGGAUCACCCAUGUGAGGGCAGAGGAGGAUAUAACUACCACUAUUGAUCGUUAGAAGGCCUAGAGG”, the “apparent Kd” value came out at 0.04 µM under setting [1] and 0.026 µM under setting [2].
In the case of “AUGUCGCAAUGGAAAAGACAUGAGGAUCACCCAUGUCAGCGUAGAAGGACCUUGUCGACUAAUGGGUAGGAUAUACGAGAAUCC”, the “apparent Kd” value reads like this: under setting [1], 0.00679 µM; under setting [2], 0.0072 µM.
For the sequence “UUCCUCAGCAGGGUAACAUGAGGAUCACCCAUGUCGGAGAGCGAGGAUAUCUCGUGAAGCUCAUAAGAGAAGGCGCACAACUAG”, the “apparent Kd” value is, setting by setting: under setting [3], 0.0182 µM; under setting [4], 0.0172 µM.
Consider “UCGAGUACGGUGAGGAUAUCAUGAGGAUUACUACAAGAGAAGGCACAUGAGGAUCACCCAUGUGGCGACCAUUC”, for which the “apparent Kd” value is 0.00628 µM under setting [3] and 0.00632 µM under setting [4].
As to “AGUGCAAUAUAGAAGGCCCAAACAUGAGGAUCACCCAUGUAGGUGUCACUGGUAGUGAAGGCUCGGGAGGAUAUAUCAUCCACA”, the “apparent Kd” value runs as follows: under setting [1], 0.0329 µM; under setting [2], 0.0307 µM.
The corresponding values for “UCUUUAAGCACAGGAUAUUGGUACAUGAGGAUCACCCAUGUGGAUCGUACUACCUCUCCACCGGACAAGAAGGGUGCGCCUACG” are 0.172 µM and 0.125 µM.
The corresponding values for “GCCGACCUCACAUGAGGAUCACCCAUGUGCCGGAAACUACUGAGAAGGGCUCUAAUUCCAGGCGAGCAGGAUAUCAUAAAAUAG” are 0.0174 µM and 0.00878 µM.
On to “UACCGACAUGAGGAUCACCCAUGUACUGCGCUUGGAGGAUAUCGGCUUGAUUUUGCGCGUCGAGAAGGCCAACCUA”, for which the “apparent Kd” value runs as follows: under setting [1], 0.0122 µM; under setting [2], 0.0102 µM.
Regarding “CUUCAACAUGAGGAUCACCCAUGUAGUGAUACCAGUCACUCAUACGACCCUUGGCAGCACAUUUUCUGUCGGCAUGUAGACGAUC”, the “apparent Kd” value is 0.121 µM (designed as: ON switch for theophylline, no ligand) and 0.0599 µM (ligand present: theophylline, designed as: ON switch for theophylline).
On to “UAGGACAUCCAGAAGGUAACCCAAUGAUAUAACACAUGAGGAUCACCCAUGUUGAAUCAGAGACUUAAGGAUAUGGUUGAUCUU”, for which the “apparent Kd” value was found to be 0.0231 µM under setting [1] and 0.0135 µM under setting [2].
For the sequence “GCCCGGACACAAGGAUAUCAGACCAAUACAUGAGGAUCACCCAUGUCGGGCCUCUAAGUACGACCUGAGAAGGUGUCUCCCAGU”, the “apparent Kd” value is, setting by setting: under setting [3], 0.421 µM; under setting [4], 0.345 µM.
Consider “GUAUUACAUGAGGAUCACCCAUGUGCGCCGCGUCAAGGAUAUGUAUCGUACGUGUAGUAAACAGAAGGUGACGGAU”, for which the “apparent Kd” value under setting [1] was 0.17 µM and the “apparent Kd” value under setting [2] was found to be 0.0712 µM.
In the case of “GGUUCUUGUUGACGUUUAUACAUGAGGAUCACCCAUGUUGCGCAGGAUAUUUCACAUUGAUAGAGAAAGAAGGGCGAUGUACGU”, the “apparent Kd” value under setting [1] worked out at 0.0104 µM and the “apparent Kd” value under setting [2] was 0.00868 µM.
On the same counts, the results for “CGUUCAGAUCAUGAUAACAUGAGGAUCACCCAUGUGGAAUAAUAGGAUAUGGAGAACAAAAUUAACCAGAAGGAUUAUAACAAA” are 0.07 µM and 0.0449 µM.
Take “GGUUGGUCGCAGGAUACCAGUCCACCCGUGAUACUGCUAAACAUGAGGAUCACCCAUGUCGACCCUUGGCAGCCUGUCCAUGCGU”: the “apparent Kd” value (designed as: OFF switch for theophylline, no ligand) stood at 0.0163 µM and the “apparent Kd” value (ligand present: theophylline, designed as: OFF switch for theophylline) came to 0.124 µM.
With “UAAUAGAUUACGGCCGCCACUGAAGUGGACUUUAUGAGCAGGAUUCACAUGAGGAUCACCCAUGUCAGGACCGGGUACGUCCAUA”, the “apparent Kd” value (designed as: OFF switch for tryptophan, no ligand) was found to be 0.0393 µM and the “apparent Kd” value (ligand present: tryptophan, designed as: OFF switch for tryptophan) was found to be 0.0454 µM.
With “AAUACACUUGAGAAGGCCCAAACAUGAGGAUCACCCAUGUGACAUGUAAUCGCCGCGAAUGGAAGGGAGGAUAUCAGAAUCCAC”, the “apparent Kd” value was found to be 0.0162 µM under setting [1] and 0.0175 µM under setting [2].
In the case of “UACCGGGCGAUAGGAUAUAUCAGUUACUUCACAUGAGGAUCACCCAUGUUACCCGUGGAAAGUUGAUAGAAGGAUCCAGCUCCA”, the “apparent Kd” value by setting is: under setting [3], 0.0448 µM; under setting [4], 0.0412 µM.
On the same counts, the results for “GAAGUCGCCGAGAAGGGAGCGAAACUCUCUAUCACAUGAGGAUCACCCAUGUAGUUCUCGUGAGCUCAGGAUAUCGUCGAACGC” are 0.0145 µM and 0.0105 µM.
On the same counts, the results for “CUACGCAUAGGAUAUGCCUACUGGGACAUGAGGAUCACCCAUGUGUUAUUAUCAGCUCCGGCAGAAGGAUGGUACU” are 0.0291 µM and 0.0118 µM.
In the case of “AACAUGAGGAUCACCCAUGUCACAUACAAGUGGAGUUCUAUGAGAAGGGCGAAACGAAUGAGCACGCAGGAUAUCAGCGAUAAA”, the “apparent Kd” value by setting is: under setting [1], 0.0135 µM; under setting [2], 0.0113 µM.
Turning to “CUAAGCUCGGACAAGGAUAUUAAUUACUAGACAUGAGGAUCACCCAUGUCAACAGACUGGAGGAUUAAGAAGGUGAUUGAAAACCC”, the “apparent Kd” value under setting [1] was determined as 0.0218 µM and the “apparent Kd” value under setting [2] worked out at 0.0194 µM.
For the sequence “UGUAACACAGGAUAUACAUAGGCCAGCCACUGACUCAGGUCACAUGAGGAUCACCCAUGUAGAAGGGUGCUGAA”, the “apparent Kd” value worked out at 0.116 µM under setting [3] and 0.0841 µM under setting [4].
“ACAUGAUGCUAGAAGGGCACACAUGAGGAUCACCCAUGUCGAACGAUUCUUCGGGACUAUCGCAUGCAGGAUAUAGCUAAAUCG”: the “apparent Kd” value under setting [1] stood at 0.0132 µM and the “apparent Kd” value under setting [2] was found to be 0.00824 µM.
As to “GACCGGUAUCCAGGAUAUGCAAUUAUUUACAUGAGGAUCACCCAUGUCGCAAGAGUAGGGGUGUAGCAGAAGGGGACAACAGCA”, the “apparent Kd” value came to 0.0707 µM under setting [3] and 0.0627 µM under setting [4].

The values above are taken from the EternaBench riboswitch data.
